One experiment concerns NCI-H460. The experiment can be described thus: Antiproliferative activity against human H460 cells after 96 hrs by Cell Titre-Glo luminescent assay. In kind it is functional, cell-based. The conditions noted are these: NCI-H460, 96 h.
Another experiment concerns A2780. The experiment can be described thus: Antiproliferative activity against human A2780 cells after 2 days by Alamar Blue assay. In kind it is functional, cell-based. The conditions noted are these: A2780, 48 h. In short, it runs like this:
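Drug-sensitive human ovarian cancer cell line; samples delivered in 1 μL of 100% DMSO per well rather than 20 μL of 1:1 DMSO–H2O. Otherwise run by a previously reported protocol.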
On the technique in general: Alamar Blue is a resazurin reagent that responds to reducing activity.

For `Oc1ccc2c(c1)-c1nccc3ccnc-2c13`, the IC50 with NCI-H460 is more than 10 µM; in the experiment on A2780, 12.7 µM.

Take `COc1ccc2c(c1)-c1c3c-2nccc3cc[n+]1[O-]`: the IC50 was more than 10 µM with NCI-H460 and 54.3 µM with A2780.

`COc1cccc2c1-c1nccc3ccnc(c13)C2=O`: the IC50 in the experiment on NCI-H460 is 0.57 µM; with A2780, 10.3 µM.

Turning to `[O-][n+]1ccc2ccnc3c2c1-c1ccccc1-3`, the IC50 in the experiment on NCI-H460 was 1.77 µM; with A2780 it was 3.5 µM.

With `COc1ccc2c(c1)-c1nccc3ccnc-2c13`, the IC50 was more than 10 µM in the experiment on NCI-H460 and 11.1 µM in the experiment with A2780.

Consider `COc1ccc2c(c1)-c1nccc3cc[n+]([O-])c-2c13`, for which the IC50 in the experiment with NCI-H460 is more than 100 µM; with A2780, 50.3 µM.

As for `c1ccc2c(c1)-c1nccc3ccnc-2c13` [EUPOLAURIDINE], the IC50 is more than 100 µM with NCI-H460 and 35.7 µM with A2780.

With `O=C1c2ccccc2-c2nccc3ccnc1c23` [SAMPANGINE], the results for the IC50 in the experiment with NCI-H460 and in the experiment on A2780 were 0.58 µM and 0.6 µM, respectively.

The term IC50 denotes the point on the concentration scale where inhibition reaches its midpoint.
